This note sets out measurements from ChEMBL document CHEMBL1125928, “Isoprenyl phosphinylformates: new inhibitors of squalene synthetase” (J Med Chem, 1991).

For data set [1], the species on record is Rattus norvegicus. The data set can be described thus: Compound was tested for the inhibition of cholesterol biosynthesis from [14C]- acetate in freshly isolated rat hepatocytes. The settings on record: Hepatocyte, read-out: I50. Format: functional.
Data set [2] deals with T1, Squalene synthase (Rattus norvegicus, UniProt Q02769).
T1 sequence (Q02769 whole entry): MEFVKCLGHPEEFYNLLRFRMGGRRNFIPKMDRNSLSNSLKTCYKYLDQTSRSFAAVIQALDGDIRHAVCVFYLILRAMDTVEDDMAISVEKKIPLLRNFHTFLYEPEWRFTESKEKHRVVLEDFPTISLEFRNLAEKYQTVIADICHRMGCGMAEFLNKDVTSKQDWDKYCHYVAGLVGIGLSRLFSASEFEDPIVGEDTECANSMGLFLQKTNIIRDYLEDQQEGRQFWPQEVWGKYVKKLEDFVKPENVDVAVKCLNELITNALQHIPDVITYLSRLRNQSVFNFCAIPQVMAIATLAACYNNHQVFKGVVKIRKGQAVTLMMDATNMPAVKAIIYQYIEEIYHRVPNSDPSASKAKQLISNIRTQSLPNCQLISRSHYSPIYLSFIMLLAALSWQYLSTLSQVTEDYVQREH
The data set can be described thus: Inhibitory activity against liver microsomal Squalene synthase. The settings on record: read-out: I50. (Microsomes from liver hold many membrane-bound enzymes, among them those of drug oxidation.)

The species named for data set [3] is Homo sapiens. Put plainly: Compound was tested for the inhibition of cholesterol biosynthesis from [14C]- acetate in freshly isolated from human skin fibroblasts; inactive at 100 uM. Type of data set: functional, organism-based.
The species named for data set [4] is Rattus norvegicus. The data set can be described thus: Compound was tested for the inhibition of cholesterol biosynthesis from [14C]- acetate in freshly isolated rat hepatocytes; inactive at 200 uM. The settings on record: hepatocyte. Type of data set: functional.
Data set [5] deals with T1, Squalene synthase. Put plainly: Inhibitory activity against microsomal squalene synthase.
Data set [6] is filed under the species Homo sapiens. Put plainly: Compound was tested for the inhibition of cholesterol biosynthesis from [14C]- acetate in freshly isolated from human skin fibroblasts; inactive at 15 uM. Format: functional, organism-based.
The species named for data set [7] is Homo sapiens. The data set can be described thus: Compound was tested for the inhibition of cholesterol biosynthesis from [14C]- acetate in freshly isolated from human skin fibroblasts. Format: functional, organism-based. The settings on record: read-out: I50.
The species entered for data set [8] is Homo sapiens. The data set can be described thus: Compound was tested for the inhibition of cholesterol biosynthesis from [14C]- acetate in freshly isolated from human skin fibroblasts; inactive at 30 uM. Type of data set: functional.
Data set [9] is filed under the species Homo sapiens. Put plainly: Compound was tested for the inhibition of cholesterol biosynthesis from [14C]- acetate in freshly isolated from human skin fibroblasts; inactive at 300 uM. Type of data set: functional, organism-based.
Compound in data set [10]: CC(C)=CCC/C(C)=C/CC/C(C)=C/COP(=O)(O)OP(=O)(O)O
Put plainly: Competitive inhibitory activity against microsomal Squalene synthase. Put shortly: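 Rat microsomal enzyme; inhibitor at 0, 2.5, 10 and 30 μM against FPP varied from 5 to 50 μM, with NADPH held saturating at 0.9 mM. Inhibition type and Ki were taken from double-reciprocal (Lineweaver-Burk) plots of the kinetic data.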

Usually Ki stands for the dissociation constant of the complex between target and ligand, obtained from inhibition or displacement. By Km is commonly meant the substrate concentration at which the rate is half of its maximum.

In the case of `CC(C)=CCC/C(C)=C/CC/C(C)=C/COP(=O)(O)CC(=O)O`, the IC50 came to 273 µM in data set [1] and 86 µM in [2].

Turning to `CC(C)=CCC/C(C)=C/CC/C(C)=C/CCP(=O)(O)CP(=O)(O)O`, the I50 entry in data set [3] and in data set [4] was “Inactive” in each case. The Ki in data set [5] worked out at 10 µM.

As to `CC(C)=CCC/C(C)=C/CC/C(C)=C/CCP(=O)([O-])CC(=O)[O-].[K+].[K+]`, in data set [3], the I50 result is reported as “Inactive”. Moreover, in [1], the IC50 worked out at 71 µM.

As for `CC(C)=CCC/C(C)=C/CC/C(C)=C/CCOP(=O)([O-])C(=O)[O-].[Na+].[Na+]`, in [6], the I50 entry is “Inactive”. Also, the IC50 in data set [1] stood at 6 µM; in [2], 8.7 µM.

For the molecule `CCOC(=O)P(=O)(O)OCC/C=C(\C)CC/C=C(\C)CCC=C(C)C`, the IC50 in data set [7] stood at 12 µM; in [1], 9 µM; in data set [2], 106 µM.

`CC(C)=CCC/C(C)=C/CC/C(C)=C/CCC[PH](=O)O`: in data set [2], the IC50 was found to be 197 µM.

As to `CC(C)=CCC/C(C)=C/CC/C(C)=C/CCP(=O)([O-])C(=O)[O-].[Na+].[Na+]`, the IC50 in data set [1] is 5.7 µM; in data set [2], 100 µM. The I50 entry in data set [8] is given as “Inactive”.

Take `CCOC(=O)P(=O)(O)CCC/C=C(\C)CC/C=C(\C)CCC=C(C)C`: the IC50 in [7] came to 2.2 µM; in [1], 24 µM; in data set [2], 112 µM.

Regarding `CC(C)=CCC/C(C)=C/CC/C(C)=C/CCCP(=O)([O-])C(=O)[O-].[Na+].[Na+]`, the I50 result in data set [9] is “Inactive”. For the same molecule, the IC50 was 30 µM in [1] and 31.8 µM in data set [2].

`CC(C)=CCC/C(C)=C/CC/C(C)=C/CCCOP(=O)(O)C(=O)O`: in data set [2], the IC50 turned out to be 41.6 µM.

B1: Squalene synthase (Rattus norvegicus), Q02769 (protein)
chain: T1 sequence (Q02769 whole entry)
Turning to B1, in data set [10], the Km was determined as 12.7 µM.
